Assay results gathered from unrelated publications.
Target: Serine/threonine-protein kinase DCLK2 (DCLK2, Homo sapiens, UniProt Q8N568)
Sequence (Q8N568 1-766, as in one of the studies): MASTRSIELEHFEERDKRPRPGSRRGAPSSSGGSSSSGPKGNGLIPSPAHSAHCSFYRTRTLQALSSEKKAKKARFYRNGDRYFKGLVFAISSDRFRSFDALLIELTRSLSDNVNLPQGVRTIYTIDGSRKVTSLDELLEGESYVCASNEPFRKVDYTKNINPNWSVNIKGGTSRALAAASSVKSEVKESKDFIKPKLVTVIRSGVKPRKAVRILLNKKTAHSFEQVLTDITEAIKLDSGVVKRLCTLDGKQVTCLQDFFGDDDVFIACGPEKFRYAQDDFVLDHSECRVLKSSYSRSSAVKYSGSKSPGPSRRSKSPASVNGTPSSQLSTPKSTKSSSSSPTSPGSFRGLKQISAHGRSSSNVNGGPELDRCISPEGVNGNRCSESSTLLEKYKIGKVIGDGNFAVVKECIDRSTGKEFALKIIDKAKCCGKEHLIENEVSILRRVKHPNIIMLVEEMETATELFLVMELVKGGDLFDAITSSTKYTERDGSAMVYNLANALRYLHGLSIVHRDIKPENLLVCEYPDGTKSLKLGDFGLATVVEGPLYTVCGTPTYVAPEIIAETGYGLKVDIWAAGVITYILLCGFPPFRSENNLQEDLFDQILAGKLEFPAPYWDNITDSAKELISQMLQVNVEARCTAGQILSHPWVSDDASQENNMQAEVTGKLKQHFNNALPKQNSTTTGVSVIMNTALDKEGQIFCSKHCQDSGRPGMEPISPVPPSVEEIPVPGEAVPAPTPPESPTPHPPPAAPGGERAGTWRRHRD

| Compound | read-out | action | method | concentration | endpoint | value |
| --- | --- | --- | --- | --- | --- | --- |
| COc1ccc2c(c1)O[C@H](c1ccc(OC)c(OC)c1)C[C@@H]2NC(=O)C1(c2ccc3c(c2)OC(F)(F)O3)CC1 | cell-free assay |  | competition with immobilised ligand | 1 µM | remaining binding | 98% |
| COc1cc2ncnc(Nc3ccc(Oc4ccccc4)c(C)c3C)c2cc1OC | enzyme activity | inhibitor |  | 1 µM | inhibition | 3% |
| Cc1noc([C@H]2C[C@@H](c3ccc(C(F)(F)F)cc3)CN(C(=O)N3CCS(=O)(=O)C3)C2)n1 | cell-free assay |  | competition with immobilised ligand | 1 µM | remaining binding | 100% |
| Cc1ccc(NC(=O)c2ccc(CN3CCN(C)CC3)cc2)cc1Nc1nc(-c2cccnc2)cs1 | cell-free assay |  |  | 0.5 µM | remaining signal | 102% |
| CC(C)(O)[C@H]1CC[C@H](Nc2ccc3ncc(-c4cccc(C(F)(F)F)c4)n3n2)CC1 | enzyme activity | inhibitor |  | 1 µM | remaining activity | 95.3% |
| N#Cc1ccc(Nc2ccc3[nH]c(=O)[nH]c3c2)c(Cl)c1 | cell-free assay |  | competition with immobilised ligand | 1 µM | remaining binding | 100% |
| CN1CC(Oc2cnc(C#N)cc2-c2ccn3nc(NC(=O)C4CC4)cc3c2)C1 | enzyme activity | inhibitor |  | 1 µM | inhibition | -1% |
| O=C1NC(=O)c2cc(Nc3ccc(F)cc3)c(Nc3ccc(F)cc3)cc21 | cell-free assay |  |  | 0.5 µM | remaining signal | 100% |
| CCN(CC)c1ccc(C2=NNC(=O)CC2C)cc1[N+](=O)[O-] (centres unmarked) | enzyme activity | inhibitor |  | 10 µM | remaining activity | 102% |
| CCN(CC)CCNC(=O)c1c(C)[nH]c(/C=C2\C(=O)Nc3ccc(F)cc32)c1C | enzyme activity | inhibitor |  | 0.3 µM | inhibition | -2% |
| O=C(Nc1cnn(-c2csc(C(=O)NC3COC3)c2)c1)Nc1c(F)cccc1Cl | enzyme activity | inhibitor |  | 5 µM | remaining activity | 94.3% |
| COc1cc2c(N3CCN(C(=O)Nc4ccc(OC(C)C)cc4)CC3)ncnc2cc1OCCCN1CCCCC1 | cell-free assay |  |  | 0.5 µM | remaining signal | 103% |
| Cc1nccc(COC(=O)N2C[C@@H]3[C@@H](CNC(=O)c4ccc5[nH]nnc5c4)[C@@H]3C2)n1 | cell-free assay |  | competition with immobilised ligand | 1 µM | remaining binding | 100% |
| Nc1ncnc2occ(-c3ccc(NC(=O)Nc4cc(C(F)(F)F)ccc4F)cc3)c12 | cell-free assay | inhibitor |  | 20 µM | remaining signal | 100% |
| CS(=O)(=O)NCC[C@H](NC(=O)c1cncc2c1cnn2-c1ccc(F)cc1)c1ccnc(S(C)(=O)=O)c1 | cell-free assay |  | competition with immobilised ligand | 1 µM | remaining binding | 100% |
| CCCS(=O)(=O)Nc1ccc(F)c(C(=O)c2c[nH]c3ncc(-c4ccc(Cl)cc4)cc23)c1F | enzyme activity | inhibitor |  | 1 µM | inhibition | < 10% |
| Cc1ccc(NC(=O)c2ccc(C)c(C(F)(F)F)c2)cc1C#Cc1nn(C2CCC(O)CC2)c2ncnc(N)c12 (centres unmarked) | cell-free assay |  |  | 10 µM | remaining signal | 102% |
| CCCOc1ccc(OC)c(F)c1C(=O)c1ccc(C(=O)N[C@@H]2CNC[C@H]2NC(=O)c2ccc3[nH]ncc3c2)cc1 | enzyme activity | inhibitor |  | 10 µM | remaining activity | 33% |
| CCCOc1ccc([C@H]2[C@H](C(=O)O)[C@@H](c3ccc4c(c3)OCO4)CN2CC(=O)Nc2c(CC)cccc2CC)cc1 | cell-free assay |  | competition with immobilised ligand | 1 µM | remaining binding | 77% |
| Cc1ccc(Nc2nccc(N(C)c3ccc4c(C)n(C)nc4c3)n2)cc1S(N)(=O)=O | enzyme activity | inhibitor |  | 0.3 µM | inhibition | -2% |
| Cn1nc(C(=O)NCc2ccc(C(=O)O)cc2)cc1-c1ccc2[nH]ccc2c1 | cell-free assay |  | competition with immobilised ligand | 0.1 µM | remaining binding | 92% |
| CC(C)(C)c1nc2c(s1)c1nc(N)ncc1c1ccc(NS(=O)(=O)c3c(F)cccc3F)c(F)c12 | enzyme activity | inhibitor | radiometric | 1 µM | remaining activity | 90% |
| Cn1cncc1C1=CN(c2ncnc3[nH]cnc23)CCS1 | enzyme activity | inhibitor | radiometric | 50 nM | inhibition | 12.8% |
